The species named for test [1] is Oryctolagus cuniculus. Put plainly: Compound was evaluated in rabbit-platelet rich plasma (PRP) for the molar concentration required to produce 50% of maximum aggregation. It is filed as functional. The method, boiled down:
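Rabbit platelet-rich plasma; aggregation dose-response curves over 10^-4 to 10^-9 M, two to six replicates per dose level; EC50 is the molar concentration giving 50% of the compound's own maximum aggregation; n counts independent curve determinations.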

The species named for test [2] is Oryctolagus cuniculus. Put plainly: Compound was evaluated in rabbit-platelet rich plasma (PRP) for the maximum aggregation response observed at 1.9*10e-4 molar concentration. It is filed as functional.
Test [3] in a line: Ratio value is (MAPB/platelet EC50)*10e-8. It is filed as functional. The method, boiled down: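 Selectivity index: intravenous hypotensive dose (SHR, 50 mmHg MABP drop) divided by rabbit PRP aggregation EC50; compared against racemic C16-PAF standard to judge separation of hypotensive and aggregatory effects.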
In test [4] the test system is Rattus norvegicus. Put plainly: Compound was evaluated in spontaneous hypertensive rats (SHR) for the intravenous dose required to decrease mean arterial blood pressure (MABP) 50 mmHg. It counts as functional, Artery. The method, boiled down:
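Spontaneously hypertensive rats, intravenous dosing; mean arterial blood pressure monitored; dose lowering MABP by 50 mmHg extrapolated from the dose-response curve.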

The species named for test [5] is Oryctolagus cuniculus. Put plainly: Compound was evaluated in rabbit-platelet rich plasma (PRP) for the maximum aggregation response observed 6.8*10e-6 molar concentration. It is filed as functional.

The structures appear in SMILES notation.

The EC50 is the concentration needed to bring the measured effect to its halfway point. A lower EC50 goes with an effect from little substance. As for `COCCOCCOCCCCCCCCOCC(COP(=O)([O-])OCC[N+](C)(C)C)OC(C)=O` (configuration not stated), the response in test [1] was half-maximal at 5300 nM (EC50). Also, the Max aggregation in test [2] is 67. Moreover, the Ratio in test [3] is 0.15. The molecule further had a Dose in test [4] of 80.5 µg/kg.

In test [5], `CCCCCCCCCCCCCCCCOCC(COP(=O)([O-])OCC[N+](C)(C)C)OC(C)=O` (configuration not stated) [PLATELET ACTIVATING FACTOR] had a Max aggregation of 71. It took 26.5 nM to reach a half-maximal effect in test [1] (EC50). Further, the Ratio in test [3] worked out at 0.47. Further, in test [4], the Dose was 1.25 µg/kg.

For `CCCCCCCCCCOCCOCCOCC(COP(=O)([O-])OCC[N+](C)(C)C)OC(C)=O` (configuration not stated), the midpoint of the response in test [1], the EC50, lay at 130 nM. This molecule had a Max aggregation in test [2] of 61. Further, the Ratio in test [3] is on record as 0.99. This molecule also yielded a Dose in test [4] of 12.9 µg/kg.

Values taken from ChEMBL document CHEMBL1123464, “Analogues of platelet activating factor. 5. Multiple oxygen substitution of the alkoxy chain” (J Med Chem, 1986).
